Assay results from ChEMBL document CHEMBL2040734, “Benzothiazoles: search for anticancer agents” (2012).

Tests used:
Type in all cases: functional
HCT-15 = test: Cytotoxicity against human HCT15 cells assessed as cell growth at 10 uM after 48 hrs by sulforhodamine B assay; settings: HCT-15, 48 h, read-out: Activity
Procedure, shortened: (§1)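 Five-dose NCI panel run at 0.01, 0.1, 1, 10 and 100 µM. Cells were in RPMI 1640 with 5% FBS and 2 mM L-glutamine, seeded at 5000–40,000 cells/well and pre-incubated 24 h. Drug was diluted from a DMSO stock into medium with 50 µg/ml gentamicin. Exposure was 48 h at 37 °C, 5% CO2. Cells were fixed with cold TCA and stained with 0.4% SRB, read at 515 nm. Percent growth came from time-zero, control and test absorbances.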

HT-29 [1] = test: Cytotoxicity against human HT-29 cells assessed as cell growth at 0.1 uM after 48 hrs by sulforhodamine B assay; settings: HT-29, 48 h, read-out: Activity; procedure, shortened: as §1
HT-29 [2] = test: Growth inhibition of human HT-29 cells after 48 hrs by sulforhodamine B assay; settings: HT-29, 48 h
Procedure, shortened: (§2)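 Adherent NCI-60 lines were grown in RPMI 1640 with 5% FBS and 2 mM L-glutamine, plated at 5000–40,000 cells/well and preincubated 24 h. They were then exposed to five concentrations (0.01–100 µM, from a DMSO stock) for 48 h at 37 °C, 5% CO2. Cells were fixed with cold TCA (10% final, 60 min, 4 °C) and stained with 0.4% SRB. Dye was solubilized in 10 mM Tris base and A515 read. GI50 was derived from time-zero, control and treated absorbances.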

OVCAR-3 [3] = test: Growth inhibition of human OVCAR3 cells after 48 hrs by sulforhodamine B assay; settings: OVCAR-3, 48 h; for CC50: read-out: LC50 (the source's name); procedure, shortened: as §2
UACC-62 = test: Growth inhibition of human UACC62 cells after 48 hrs by sulforhodamine B assay; settings: UACC-62, 48 h; for CC50: read-out: LC50 (the source's name); procedure, shortened: as §2
NCI-H522 = test: Cytotoxicity against human NCI-H522 cells assessed as cell growth at 10 uM after 48 hrs by sulforhodamine B assay; settings: NCI-H522, 48 h, read-out: Activity
ACHN = test: Cytotoxicity against human ACHN cells assessed as cell growth at 100 uM after 48 hrs by sulforhodamine B assay; settings: read-out: Activity
Procedure, shortened: (§3)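 NCI-60 five-dose screen. Cells were grown in RPMI 1640 with 5% FBS and 2 mM L-glutamine and preincubated 24 h. Compound (DMSO stock) was tested at 0.01, 0.1, 1, 10 and 100 µM for 48 h at 37 °C. Cells were fixed in situ with cold TCA (final 10%) and stained with 0.4% SRB. A515 was read, and percent growth was calculated against time-zero and control plates.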

A549 = test: Growth inhibition of human A549 cells after 48 hrs by sulforhodamine B assay; settings: A549, 48 h
Procedure, shortened: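 Cells were in RPMI 1640 with 5% FBS and pre-incubated 24 h. Read-out was TCA fixation, SRB staining and absorbance at 515 nm. GI50 was the concentration where [(Ti−Tz)/(C−Tz)]×100 = 50, taken from log concentration vs % growth curves. It is given as ">" the top concentration when not reached.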

SNB-19 = test: Cytotoxicity against human SNB19 cells assessed as cell growth at 1 uM after 48 hrs by sulforhodamine B assay; settings: SNB-19, 48 h, read-out: Activity
SK-MEL-2 = test: Cytotoxicity against human SK-MEL-2 cells assessed as cell growth at 10 '-5 M after 48 hrs by sulforhodamine B assay; settings: SK-MEL-2, 48 h, read-out: Activity
NCI-H226 = test: Cytotoxicity against human NCI-H226 cells assessed as cell growth at 10 '-5 M after 48 hrs by sulforhodamine B assay; settings: NCI-H226, 48 h, read-out: Activity
MDA-MB-468 = test: Cytotoxicity against human MDA-MB-468 cells assessed as cell growth at 1 uM after 48 hrs by sulforhodamine B assay; settings: MDA-MB-468, 48 h, read-out: Activity
KM12 = test: Growth inhibition of human KM12 cells after 48 hrs by sulforhodamine B assay; settings: KM12, 48 h; for CC50: read-out: LC50 (the source's name); procedure, shortened: as §2
SF-539 = test: Cytotoxicity against human SF539 cells assessed as cell growth at 1 uM after 48 hrs by sulforhodamine B assay; settings: SF-539, 48 h, read-out: Activity
MDA-MB-435 [4] = test: Growth inhibition of human MDA-MB-435 cells after 48 hrs by sulforhodamine B assay; settings: MDA-MB-435, 48 h; for CC50: read-out: LC50 (the source's name); procedure, shortened: as §2
OVCAR-4 = test: Growth inhibition of human OVCAR4 cells after 48 hrs by sulforhodamine B assay; settings: OVCAR-4, 48 h; procedure, shortened: as §2
[5] = Cytotoxicity against human Hs 578T cells assessed as cell growth at 1 uM after 48 hrs by sulforhodamine B assay; settings: read-out: Activity; procedure, shortened: as §1
HT-29 [6] = test: Cytotoxicity against human HT-29 cells assessed as cell growth at 10 '-5 M after 48 hrs by sulforhodamine B assay; settings: HT-29, 48 h, read-out: Activity
Procedure, shortened: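 Primary one-dose screen across the NCI 60-line panel at 10 µM. Cells were grown in RPMI 1640 with 5% FBS and 2 mM L-glutamine and held 24 h before drug. Drug was diluted from a DMSO concentrate. Exposure was 48 h at 37 °C, 5% CO2. Cells were fixed with TCA and stained with SRB, with absorbance read at 515 nm. Percent growth was calculated against time-zero and untreated control.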

DU-145 = test: Cytotoxicity against human DU145 cells assessed as cell growth at 10 uM after 48 hrs by sulforhodamine B assay; settings: DU-145, 48 h, read-out: Activity; procedure, shortened: as §1
NCI/ADR-RES = test: Cytotoxicity against human NCI/ADR-RES cells assessed as cell growth at 10 uM after 48 hrs by sulforhodamine B assay; settings: read-out: Activity
CCRF-CEM = test: Cytotoxicity against human CCRF-CEM cells assessed as cell growth at 100 uM after 48 hrs by sulforhodamine B assay; settings: read-out: Activity
Procedure, shortened: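 CCRF-CEM suspension leukemia cells in RPMI 1640 with 5% FBS and 2 mM L-glutamine, plated 24 h before dosing. Five concentrations (0.01–100 µM) were applied from a DMSO stock for 48 h at 37 °C. Settled cells were fixed with 80% TCA (final 16%) and stained with SRB, with read-out at 515 nm. Percent growth was derived from time-zero and control absorbances.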

OVCAR-3 [7] = test: Cytotoxicity against human OVCAR3 cells assessed as cell growth at 0.1 uM after 48 hrs by sulforhodamine B assay; settings: OVCAR-3, 48 h, read-out: Activity
MDA-MB-435 [8] = test: Cytotoxicity against human MDA-MB-435 cells assessed as cell growth at 0.1 uM after 48 hrs by sulforhodamine B assay; settings: MDA-MB-435, 48 h, read-out: Activity
A498 = test: Cytotoxicity against human A498 cells assessed as cell growth at 0.01 uM after 48 hrs by sulforhodamine B assay; settings: A498, 48 h, read-out: Activity; procedure, shortened: as §3

Cc1ccc2nc(Nc3c(C)cccc3C)sc2c1
growth at 10 µM (HCT-15): 23%
growth at 0.1 µM (HT-29 [1]): 92%
GI50 (HT-29 [2]): 0.629 µM
LC50 (concentration killing 50% of cells) (HT-29 [2]): > 100 µM
TGI (HT-29 [2]): > 100 µM
GI50 (OVCAR-3 [3]): > 100 µM
TGI (OVCAR-3 [3]): > 100 µM
CC50 (OVCAR-3 [3]): > 100 µM
GI50 (UACC-62): 1.15 µM
TGI (UACC-62): > 100 µM
CC50 (UACC-62): > 100 µM
growth at 10 µM (NCI-H522): 28%
growth at 100 µM (ACHN): 49%
LC50 (concentration killing 50% of cells) (A549): > 100 µM
TGI (A549): > 100 µM
growth at 1 µM (SNB-19): 61%
growth at 10 µM (SK-MEL-2): 34.6%
growth at 10 µM (NCI-H226): 69.7%
growth at 1 µM (MDA-MB-468): 21%
GI50 (KM12): 1.55 µM
TGI (KM12): > 100 µM
CC50 (KM12): > 100 µM
growth at 1 µM (SF-539): 76%
GI50 (MDA-MB-435 [4]): 0.242 µM
TGI (MDA-MB-435 [4]): 0.822 µM
CC50 (MDA-MB-435 [4]): > 100 µM
GI50 (OVCAR-4): > 100 µM
LC50 (OVCAR-4): > 100 µM
TGI (OVCAR-4): > 100 µM
growth at 1 µM [5]: 64%
growth at 10 µM (HT-29 [6]): 9.15%
growth at 10 µM (DU-145): 75%
growth at 10 µM (NCI/ADR-RES): 22%
growth at 100 µM (CCRF-CEM): 83%
growth at 0.1 µM (OVCAR-3 [7]): 108%
growth at 0.1 µM (MDA-MB-435 [8]): 86%
growth at 0.01 µM (A498): 75%

Clc1cccc(Cl)c1Nc1nc2cccc(Cl)c2s1
growth at 10 µM (HCT-15): -85%
growth at 0.1 µM (HT-29 [1]): 96%
GI50 (HT-29 [2]): 1.29 µM
LC50 (concentration killing 50% of cells) (HT-29 [2]): 6.97 µM
TGI (HT-29 [2]): 2.99 µM
GI50 (OVCAR-3 [3]): 0.983 µM
TGI (OVCAR-3 [3]): 2.2 µM
CC50 (OVCAR-3 [3]): 4.86 µM
GI50 (UACC-62): 1.01 µM
TGI (UACC-62): 2.37 µM
CC50 (UACC-62): 5.55 µM
growth at 10 µM (NCI-H522): -71%
growth at 100 µM (ACHN): -100%
GI50 (A549): 1.11 µM
LC50 (concentration killing 50% of cells) (A549): 7.47 µM
TGI (A549): 2.87 µM
growth at 1 µM (SNB-19): 68%
growth at 10 µM (SK-MEL-2): -52.7%
growth at 10 µM (NCI-H226): -40.8%
growth at 1 µM (MDA-MB-468): 23%
GI50 (KM12): 1.2 µM
TGI (KM12): 2.48 µM
CC50 (KM12): 5.15 µM
growth at 1 µM (SF-539): 77%
GI50 (MDA-MB-435 [4]): 0.813 µM
TGI (MDA-MB-435 [4]): 2.38 µM
CC50 (MDA-MB-435 [4]): 6.05 µM
GI50 (OVCAR-4): 0.708 µM
LC50 (OVCAR-4): 5.05 µM
TGI (OVCAR-4): 2.14 µM
growth at 1 µM [5]: 49%
growth at 10 µM (HT-29 [6]): -67.6%
growth at 10 µM (DU-145): -96%
growth at 10 µM (NCI/ADR-RES): -72%
growth at 100 µM (CCRF-CEM): -12%
growth at 0.1 µM (OVCAR-3 [7]): 97%
growth at 0.1 µM (MDA-MB-435 [8]): 87%
growth at 0.01 µM (A498): 85%
